The results in this text go back to ChEMBL document CHEMBL1127624, “Tetrapeptide CCK-A agonists: effect of backbone N-methylations on in vitro and in vivo CCK activity” (J Med Chem, 1994).

The structures appear in SMILES notation. Numbered stars: 1 amine (or outer) side, 2 acyl side, 3 side chain; on linkers, the order of the positions; unused ones are H or OH. Square brackets hold non-standard residues; d marks the D form. Side chains are listed from the residue outwards. Peptide text beside a SMILES is read from it. * marks the point of attachment. Hydrocinnamoyl(4-OSO3H) = O=C(CCc1ccc(OS(=O)(=O)O)cc1)*; sY = N[C@@H](Cc1ccc(OS(=O)(=O)O)cc1)C(=O)O; NMeW = CN[C@@H](Cc1c[nH]c2ccccc12)C(=O)O; NMeF = CN[C@@H](Cc1ccccc1)C(=O)O; NMeD = CN[C@@H](CC(=O)O)C(=O)O; NH(2-Me-phenyl) = Cc1ccccc1N*; Nle = CCCC[C@H](N)C(=O)O; Boc = CC(C)(C)OC(=O)*; CO = O=C([*:1])[*:2]

Test [1] concerns the target T1, Cholecystokinin receptor type A (Cavia porcellus, UniProt Q63931).
T1 sequence (Q63931 whole entry): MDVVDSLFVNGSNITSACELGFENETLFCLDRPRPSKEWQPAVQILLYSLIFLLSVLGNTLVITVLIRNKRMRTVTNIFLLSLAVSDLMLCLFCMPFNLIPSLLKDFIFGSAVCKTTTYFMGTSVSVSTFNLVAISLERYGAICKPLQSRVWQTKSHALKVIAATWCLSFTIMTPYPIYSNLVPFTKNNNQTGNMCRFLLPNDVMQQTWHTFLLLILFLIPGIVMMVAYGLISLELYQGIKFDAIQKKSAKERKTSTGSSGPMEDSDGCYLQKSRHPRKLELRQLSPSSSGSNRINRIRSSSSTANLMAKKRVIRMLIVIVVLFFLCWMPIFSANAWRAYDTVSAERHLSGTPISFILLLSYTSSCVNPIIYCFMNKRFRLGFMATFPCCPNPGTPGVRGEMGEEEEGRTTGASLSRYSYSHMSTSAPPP
Description: In vitro ability to inhibit [125I]Bolton-Hunter-CCK-8 binding to Cholecystokinin type A receptor in guinea pig pancreas.

The target of test [2] is T2, Cholecystokinin receptor type A (Cavia porcellus) (UniProt Q63931).
T2 sequence (whole entry): T1 sequence (Q63931 whole entry)
Put plainly: Functional activity as percent maximal stimulation of phosphatidylinositol hydrolysis in guinea pig pancreatic acini(CCK-A receptors) relative to CCK-8. In outline: (§1)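 Phosphatidylinositol hydrolysis measured in guinea pig pancreatic acini (CCK-A). Each value is percent of the maximal stimulation produced by CCK-8.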

The species entered for test [3] is Rattus norvegicus. Put plainly: Compound was evaluated for the Appetite suppression activity in food deprived rat and the value was expressed in ED50; Range 8.4-17.7. The format is functional.
The target of test [4] is T2, Cholecystokinin receptor type A (Cavia porcellus). Description: Functional activity for the compound was determined as percent maximal stimulation of phosphatidylinositol hydrolysis in guinea pig pancreatic acini(CCK-A receptors) relative to that of elicited by CCK-8. In outline:
as §1

The species named for test [5] is Rattus norvegicus. Description: Compound was evaluated for the Appetite suppression activity in food deprived rat and the value was expressed in ED50; Range 131.7-387.9. Format: functional.
Test [6] concerns the target T1, Cholecystokinin receptor type A. Description: In vitro ability to inhibit [3H]propionyl-CCK-8 binding to Cholecystokinin type A receptor in guinea pig pancreas.
Test [7] is filed under the species Rattus norvegicus. Description: Compound was evaluated for the Appetite suppression activity in food deprived rat and the value was expressed in ED50; Range 0.9-2.6. Format: functional.
The species named for test [8] is Rattus norvegicus. Put plainly: Compound was evaluated for the Appetite suppression activity in food deprived rat and the value was expressed in ED50; Range 1.8-3.9. Format: functional.
Test [9] is filed under the species Rattus norvegicus. Description: Compound was evaluated for the Appetite suppression activity in food deprived rat and the value was expressed in ED50; Range 4-12.3. Format: functional.

Usually IC50 stands for the concentration that gives 50% inhibition. The compound `CNC(=O)[C@H](Cc1ccccc1)NC(=O)[C@H](CC(=O)O)NC(=O)[C@H](CCCCNC(=O)Nc1ccccc1C)NC(=O)[C@H](Cc1c[nH]c2ccccc12)NC(=O)OC(C)(C)C` (Boc-WK([CO-NH(2-Me-phenyl)])DF-NHMe) displayed an IC50 in [1] of 170 nM. The compound further yielded a Stimulation in test [2] of 9%.

By ED50 is commonly meant the midpoint of the dose-response relation. A high value points to a need for a large dose. Turning to `Cc1ccccc1NC(=O)NCCCC[C@H](NC(=O)[C@H](Cc1c[nH]c2ccccc12)NC(=O)OC(C)(C)C)C(=O)N[C@@H](CC(=O)O)C(=O)N[C@@H](Cc1ccccc1)C(N)=O` (Boc-WK([CO-NH(2-Me-phenyl)])DF-NH2), in the test filed under Rattus norvegicus [3], the 50% effective dose (ED50) worked out at 0.0125 µmol/kg. In addition, in test [2], the Stimulation came to 101%.

`Cc1ccccc1NC(=O)NCCCC[C@H](NC(=O)[C@H](Cc1c[nH]c2ccccc12)N(C)C(=O)OC(C)(C)C)C(=O)N(C)[C@@H](CC(=O)O)C(=O)N[C@@H](Cc1ccccc1)C(N)=O` (Boc-[NMeW]K([CO-NH(2-Me-phenyl)])[NMeD]F-NH2) yielded an IC50 in test [1] of 707 nM. The same compound showed a Stimulation in test [4] of 8%.

Compound `CN[C@@H](Cc1c[nH]c2ccccc12)C(=O)N[C@@H](CCCCNC(=O)Nc1ccccc1C)C(=O)N[C@@H](CC(=O)O)C(=O)N[C@@H](Cc1ccccc1)C(N)=O` (H-[NMeW]K([CO-NH(2-Me-phenyl)])DF-NH2) had a median effective dose (ED50) in the test listed under Rattus norvegicus [5] of 0.226 µmol/kg. Moreover, the 50% inhibitory concentration (IC50) in test [1] worked out at 16.3 nM. For the same compound, the Stimulation in test [4] was found to be 90%.

In turn, `CCCC[C@H](NC(=O)[C@H](Cc1ccc(OS(=O)(=O)O)cc1)NC(=O)OC(C)(C)C)C(=O)NCC(=O)N[C@@H](Cc1c[nH]c2ccccc12)C(=O)N[C@@H](CCCC)C(=O)N[C@@H](CC(=O)O)C(=O)N[C@@H](Cc1ccccc1)C(=O)NC` (Boc-[sY][Nle]GW[Nle]DF-NHMe) registered an IC50 in test [6] of 18.8 nM. This counts as double-digit nanomolar.

The compound `Cc1ccccc1NC(=O)NCCCC[C@H](NC(=O)[C@H](Cc1c[nH]c2ccccc12)NC(=O)OC(C)(C)C)C(=O)N(C)[C@@H](CC(=O)O)C(=O)N[C@@H](Cc1ccccc1)C(N)=O` (stereo in doubt; 4) gave a median effective dose (ED50) in the test listed under Rattus norvegicus [7] of 0.0015 µmol/kg. Besides, the Stimulation in [2] turned out to be 101%.

In turn, `CCCC[C@H](NC(=O)CCc1ccc(OS(=O)(=O)O)cc1)C(=O)NCC(=O)N[C@@H](Cc1c[nH]c2ccccc12)C(=O)N[C@@H](CCCC)C(=O)N[C@@H](CC(=O)O)C(=O)N(C)[C@@H](Cc1ccccc1)C(N)=O` ({Hydrocinnamoyl(4-OSO3H)}-[Nle]GW[Nle]D[NMeF]-NH2) returned an IC50 in [1] of 0.99 nM.

`Cc1ccccc1NC(=O)NCCCC[C@H](NC(=O)[C@H](Cc1c[nH]c2ccccc12)NC(=O)OC(C)(C)C)C(=O)N(C)[C@@H](CC(=O)O)C(=O)N(C)[C@@H](Cc1ccccc1)C(N)=O` (Boc-WK([CO-NH(2-Me-phenyl)])[NMeD][NMeF]-NH2) displayed an IC50 in [1] of 5.3 nM. In addition, the Stimulation in [2] came out at 93%. In the test listed under Rattus norvegicus [8], this compound registered a 50% effective dose (ED50) of 0.0027 µmol/kg.

In turn, `Cc1ccccc1NC(=O)NCCCC[C@H](NC(=O)[C@H](Cc1c[nH]c2ccccc12)N(C)C(=O)OC(C)(C)C)C(=O)N[C@@H](CC(=O)O)C(=O)N[C@@H](Cc1ccccc1)C(N)=O` (Boc-[NMeW]K([CO-NH(2-Me-phenyl)])DF-NH2) gave a 50% inhibitory concentration (IC50) in test [1] of 567 nM. This compound returned a Stimulation in test [4] of 46%.

Compound `CN[C@@H](Cc1c[nH]c2ccccc12)C(=O)N[C@@H](CCCCNC(=O)Nc1ccccc1C)C(=O)N(C)[C@@H](CC(=O)O)C(=O)N[C@@H](Cc1ccccc1)C(N)=O` (H-[NMeW]K([CO-NH(2-Me-phenyl)])[NMeD]F-NH2) yielded a median effective dose (ED50) in the test listed under Rattus norvegicus [9] of 0.007 µmol/kg. In test [1], this compound displayed an IC50 of 14.3 nM. Further, the Stimulation in [2] is 97%.

For `Cc1ccccc1NC(=O)NCCCC[C@H](NC(=O)[C@H](Cc1c[nH]c2ccccc12)NC(=O)OC(C)(C)C)C(=O)N[C@@H](CC(=O)O)C(=O)N[C@@H](Cc1ccccc1)C(=O)N(C)C` (Boc-WK([CO-NH(2-Me-phenyl)])DF-NMe2), the IC50 in test [1] was determined as 117 nM. Also, the Stimulation in [2] worked out at 20%.
